Measurements pooled from the literature.
Compare with care: the assays were run in different laboratories.
BRAF: Serine/threonine-protein kinase B-raf (BRAF, Homo sapiens, UniProt P15056)
BRAF V600E: Serine/threonine-protein kinase B-raf (BRAF, Homo sapiens, UniProt P15056, V600E)

COc1cc2ncnc(Nc3ccc(Oc4ccccc4)c(C)c3C)c2cc1OC  inhibition (BRAF; enzyme activity; inhibitor; 1 µM): 11%
Cc1ccc(C(CS(=O)(=O)c2ccccc2)=NNC2=NC(=O)C(=NNc3ccccc3)S2)cc1  inhibition (BRAF V600E; enzyme activity; inhibitor; ATP luminescence; 0.1 µM): 54%
CS(=O)(=O)Nc1cccc(-c2csc(NC(=O)CSc3nc4nccnc4c(=O)n3CCc3ccccc3)n2)c1  inhibition (BRAF; enzyme activity; inhibitor; 10 µM): 1%
Cc1ccc(C(CS(=O)(=O)c2ccccc2)=NNC(N)=S)cc1  inhibition (BRAF V600E; enzyme activity; inhibitor; ATP luminescence; 10 nM): 31%
CN1CC(Oc2cnc(C#N)cc2-c2ccn3nc(NC(=O)C4CC4)cc3c2)C1  inhibition (BRAF; enzyme activity; inhibitor; 1 µM): 2%
CN(C)C1CCN(CC#Cc2nn(C3CCCC3)c3nc(NCc4ccccc4)ncc23)C1 (centres unmarked)  inhibition (BRAF; enzyme activity; inhibitor; FRET; 10 µM): 1%
O=C(CSc1nc2nccnc2c(=O)n1CCc1ccccc1)Nc1nccs1  inhibition (BRAF V600E; enzyme activity; inhibitor; 10 µM): -2%
COc1cc(-c2cc(-c3ccc(N4CCNCC4)cc3)cnc2N)cc(OC)c1OC  inhibition (BRAF V600E; enzyme activity; inhibitor; 0.1 µM): 5%
CCOc1cc(-c2nncn2C)ccc1Nc1ncc2cc(C)nc(NCC(C)(C)C)c2n1  inhibition (BRAF; cell-free assay; TR-FRET; 1 µM): ≤ 15%
Cc1ccc(N=Nc2sc(NN=C(CS(=O)(=O)c3ccccc3)c3ccc(C)cc3)nc2C)cc1  inhibition (BRAF V600E; enzyme activity; inhibitor; ATP luminescence; 10 µM): 87%
Cn1cncc1C1=CN(c2ncnc3[nH]cnc23)CCS1  inhibition (BRAF; enzyme activity; inhibitor; radiometric; 50 nM): 12.9%
